From ChEMBL document CHEMBL3352472, “Discovery of 4-aryl-7-hydroxyindoline-based P2Y1 antagonists as novel antiplatelet agents” (J Med Chem, 2014)
Active and inactive are the calls of the source. No cut-off for these calls is given here.

Experiments:
[1] = target: T1, P2Y purinoceptor 1 (Homo sapiens, UniProt P47900); assay: Antagonist activity at P2Y1 receptor in washed human platelets assessed as 1 uM 2-methylthio-ADP-induced calcium flux by FLIPR assay; format: functional
[2] = Metabolic stability in human liver microsomes assessed as compound remaining at 0.5 uM after 10 mins; format: ADME; conditions: read-out: Stability
Method in brief: (§1)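 Compound at 0.5 μM incubated 10 min with 1 mg/mL human, rat or mouse liver microsomes; percentage of parent remaining reported.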

[3] = Metabolic stability in rat liver microsomes assessed as compound remaining at 0.5 uM after 10 mins; format: ADME; conditions: read-out: Stability; method in brief: as §1
[4] = Metabolic stability in mouse liver microsomes assessed as compound remaining at 0.5 uM after 10 mins; format: ADME; conditions: read-out: Stability; method in brief: as §1
[5] = target: hERG (KCNH2) (Homo sapiens, UniProt Q12809); assay: Inhibition of human ERG at 1 uM by patch clamp assay
Chain of hERG (KCNH2) (Q12809 whole entry): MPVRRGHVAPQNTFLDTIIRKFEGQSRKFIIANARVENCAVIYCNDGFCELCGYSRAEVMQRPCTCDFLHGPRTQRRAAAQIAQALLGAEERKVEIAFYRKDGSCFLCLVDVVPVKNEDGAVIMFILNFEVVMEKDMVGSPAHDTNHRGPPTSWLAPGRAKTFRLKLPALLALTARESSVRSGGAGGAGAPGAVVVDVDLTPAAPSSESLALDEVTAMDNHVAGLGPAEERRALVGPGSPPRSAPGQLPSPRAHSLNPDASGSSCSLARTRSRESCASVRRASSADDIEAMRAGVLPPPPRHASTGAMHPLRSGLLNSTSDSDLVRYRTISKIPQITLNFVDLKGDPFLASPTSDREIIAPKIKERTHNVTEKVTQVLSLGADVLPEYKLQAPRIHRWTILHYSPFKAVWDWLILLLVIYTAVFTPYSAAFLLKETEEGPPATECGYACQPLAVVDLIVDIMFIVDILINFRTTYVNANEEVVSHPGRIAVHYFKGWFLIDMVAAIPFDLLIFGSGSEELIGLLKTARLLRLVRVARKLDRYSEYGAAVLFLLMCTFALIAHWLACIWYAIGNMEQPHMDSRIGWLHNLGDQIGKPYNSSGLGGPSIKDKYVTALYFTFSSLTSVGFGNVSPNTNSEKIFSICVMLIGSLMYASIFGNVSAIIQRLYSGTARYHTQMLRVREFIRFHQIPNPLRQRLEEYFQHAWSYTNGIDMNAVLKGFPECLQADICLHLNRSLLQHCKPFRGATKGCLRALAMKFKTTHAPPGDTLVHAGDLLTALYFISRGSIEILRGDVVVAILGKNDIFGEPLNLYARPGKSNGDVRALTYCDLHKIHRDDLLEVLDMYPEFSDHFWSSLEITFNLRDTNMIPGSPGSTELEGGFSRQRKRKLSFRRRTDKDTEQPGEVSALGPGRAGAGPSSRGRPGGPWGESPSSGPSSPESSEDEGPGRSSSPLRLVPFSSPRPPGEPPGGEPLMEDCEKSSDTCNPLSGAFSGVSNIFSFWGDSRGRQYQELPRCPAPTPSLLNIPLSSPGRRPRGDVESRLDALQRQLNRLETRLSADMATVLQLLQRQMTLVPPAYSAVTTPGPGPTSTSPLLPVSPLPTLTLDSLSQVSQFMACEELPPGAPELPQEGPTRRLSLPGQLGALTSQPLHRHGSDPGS

[6] = Clearance in rat at 0.5 mg/kg by cassette dosing method; format: ADME, organism-based; set-up: dose 0.5 mg/kg; conditions: in vivo
[7] = Volume of distribution at steady state in rat at 0.5 mg/kg by cassette dosing method; format: ADME, organism-based; set-up: dose 0.5 mg/kg; conditions: in vivo, read-out: Vdss
[8] = target: T1, P2Y purinoceptor 1; assay: Antagonist activity at P2Y1 receptor in platelet-enriched human plasma assessed as 10 uM ADP-induced platelet aggregation at 40 uM preincubated for 1 min followed by ADP induction measured at 5 mins by aggregometric analysis; format: cell-free
[9] = tested on: Oryctolagus cuniculus; assay: Antithrombotic activity in rabbit model of electrically-induced carotid artery thrombosis assessed as reduction in thrombus formation dosed 30 mins before electrical stimulation; format: functional, organism-based
[10] = tested on: Oryctolagus cuniculus; assay: Induction of bleeding time in rabbit model of electrically-induced carotid artery thrombosis at 80% antithrombotic dose administered 30 mins before electrical stimulation (reference value: 1 +/- 0.05); format: organism-based; conditions: in vivo, 0.5 h
[11] = Oral bioavailability in rat at 0.5 mg/kg by cassette dosing method; format: ADME, organism-based; conditions: in vivo

T1 sequence (P47900 whole entry): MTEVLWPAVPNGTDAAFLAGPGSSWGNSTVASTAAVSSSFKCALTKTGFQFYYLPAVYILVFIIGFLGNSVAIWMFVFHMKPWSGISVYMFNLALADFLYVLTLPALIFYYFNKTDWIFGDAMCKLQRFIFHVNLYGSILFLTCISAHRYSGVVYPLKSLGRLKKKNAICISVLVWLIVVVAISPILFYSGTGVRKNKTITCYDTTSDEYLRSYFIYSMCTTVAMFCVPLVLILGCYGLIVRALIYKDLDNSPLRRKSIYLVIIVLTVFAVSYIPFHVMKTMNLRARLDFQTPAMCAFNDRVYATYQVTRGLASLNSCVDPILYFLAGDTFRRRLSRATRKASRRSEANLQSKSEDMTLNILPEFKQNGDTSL

| Compound | IC50 [1] | remaining at 10 min, 0.5 µM [2] | remaining at 10 min, 0.5 µM [3] | remaining at 10 min, 0.5 µM [4] | other results |
| --- | --- | --- | --- | --- | --- |
| CC1(CC(F)(F)F)CN(c2ccccc2NC(=O)Nc2ccc(OC(F)(F)F)cc2)c2c(O)ccc(Cl)c21 (stereo not given) | 1.96 nM | 79% | 58% | 66% |  |
| CC(C)(C)CN1CCC2(CC1)CN(c1ccccc1NC(=O)Nc1nc3ccc(Cl)nc3s1)c1c(O)ccc(Cl)c12 |  |  |  | 84% | inhibition at 1 µM [5]: 57%; clearance [6]: 10.4 mL/min/kg; Vd [7]: 5.4 L/kg |
| CC(C)(C)CN1CCCC1c1ccc(NC(=O)Nc2ccccc2N2CC(C)(C)c3c(-c4ccc(F)cc4)ccc(O)c32)cc1 (stereo not given) | 0.04 nM | 45% | 34% | 52% |  |
| CNC(=O)C1(C)CN(c2ccccc2NC(=O)Nc2nc3ccc(F)cc3s2)c2c(O)ccc(Cl)c21 (stereo not given) |  | 16% | 5% | 16% | inhibition [8]: 46% |
| CC1(C)CN(c2ccccc2NC(=O)Nc2ccc(OC(F)(F)F)cc2)c2c(O)ccc(-c3cc(F)cc(F)c3)c21 | 0.57 nM | 63% | 59% | 64% |  |
| CC1(C)CN(c2ccccc2NC(=O)Nc2ccc(OC(F)(F)F)cc2)c2c(O)cc(F)c(-c3ccc(C(F)(F)F)cn3)c21 | 0.57 nM | 100% | 97% | 65% |  |
| CC1(C)CN(c2ccccc2NC(=O)Nc2ccc(OC(F)(F)F)cc2)c2c(O)cc(F)c(-c3ccc(F)cc3)c21 | 0.23 nM | 73% | 84% | 77% |  |
| CC(=O)Oc1cc2c(s1)CCN(C(C(=O)C1CC1)c1ccccc1F)C2 (stereo not given) |  |  |  |  | inhibition [9]: Active; fold change (FC) [10]: 6 |
| CC1(C)CN(c2ccccc2NC(=O)Nc2ccc(OC(F)(F)F)cc2)c2c(O)ccc(-c3ccc(C(F)(F)F)cc3)c21 | 1.51 nM | 96% | 94% | 89% |  |
| CC1(C)CN(c2ccccc2NC(=O)Nc2ccc(OC(F)(F)F)cc2)c2c(O)ccc(-c3ccc(F)cc3F)c21 | 0.52 nM | 81% | 72% | 79% |  |
| CC1(C)CN(c2ccccc2NC(=O)Nc2nc3ccc(Cl)nc3s2)c2c(O)ccc(Cl)c21 | 0.14 nM |  |  |  |  |
| CC1(C)CN(c2ccccc2NC(=O)Nc2ccc(OC(F)(F)F)cc2)c2c(O)cc(F)c(-c3ncc(F)cn3)c21 | 0.3 nM | 41% | 61% | 42% |  |
| CC1(C)CN(c2ccccc2NC(=O)Nc2ccc(OC(F)(F)F)cc2)c2c(O)cc(F)c(-c3cc(F)nc(F)c3)c21 | 0.47 nM | 75% | 80% | 75% |  |
| CC1(C)CN(c2ccccc2NC(=O)Nc2ccc(OC(F)(F)F)cc2)c2c(O)ccc(-c3ccc(F)cc3)c21 | 0.33 nM | 87% | 89% | 83% |  |
| CC1(C(=O)O)CN(c2ccccc2NC(=O)Nc2nc3ccc(Cl)nc3s2)c2c(O)ccc(Cl)c21 (stereo not given) |  |  |  |  | inhibition [8]: 90% |
| CC1(CO)CN(c2ccccc2NC(=O)Nc2nc3ccc(Cl)nc3s2)c2c(O)ccc(Cl)c21 (stereo not given) |  |  |  |  | inhibition [8]: 72% |
| CC1(C)CN(c2ccccc2NC(=O)Nc2ccc(OC(F)(F)F)cc2)c2c(O)ccc(-c3ccc(F)c(F)c3)c21 | 1.8 nM | 90% | 81% | 66% |  |
| CC1(C)CN(c2ccccc2NC(=O)Nc2csc(Cl)n2)c2c(O)ccc(-c3ccc(F)cc3)c21 | 0.03 nM | 80% | 0% | 75% |  |

| Compound | IC50 [1] | remaining at 10 min, 0.5 µM [2] | remaining at 10 min, 0.5 µM [3] | remaining at 10 min, 0.5 µM [4] | other results |
| --- | --- | --- | --- | --- | --- |
| CC1(C)CN(c2ccccc2NC(=O)Nc2nc3ccc(Cl)nc3s2)c2c(O)ccc(-c3ccc(F)cc3)c21 | 0.13 nM | 75% | 74% | 65% |  |
| COC(=O)[C@H](c1ccccc1Cl)N1CCc2sccc2C1 [CLOPIDOGREL] |  |  |  |  | inhibition [9]: Active; fold change (FC) [10]: 6 |
| CC1(C)CN(c2ccccc2NC(=O)Nc2ccc(OC(F)(F)F)cc2)c2c(O)c(F)cc(-c3ccc(Cl)cc3)c21 |  | 88% | 100% | 80% |  |
| CC1(C)CN(c2ccccc2NC(=O)Nc2ccc(OC(F)(F)F)cc2)c2c(O)cc(F)c(-c3ccc(C(F)(F)F)nc3)c21 | 0.51 nM | 68% | 69% | 73% |  |
| CCOC(=O)C1(C)CN(c2ccccc2NC(=O)Nc2ccc(OC(F)(F)F)cc2)c2c(O)ccc(Cl)c21 (stereo not given) | 0.09 nM |  |  |  |  |
| CC(C)(C)CN1CCC2(CC1)CN(c1ccccc1NC(=O)Nc1ccc(OC(F)(F)F)cc1)c1c(O)cc(F)c(-c3ccc(Cl)cc3)c12 | 0.16 nM | 78% | 72% | 74% | clearance [6]: 3.7 mL/min/kg; Vd [7]: 1.3 L/kg; bioavailability [11]: 15% |
| CC1(C)CN(c2ccccc2NC(=O)Nc2ccc(OC(F)(F)F)cc2)c2c(O)ccc(-c3ccc(Cl)cc3)c21 | 0.13 nM | 84% | 83% | 78% |  |
| CC1(C)CN(c2ccccc2NC(=O)Nc2ccc(OC(F)(F)F)cc2)c2c(O)cc(F)c(-c3cnc(Cl)cn3)c21 |  | 77% | 83% | 67% |  |
| CC1(C)CN(c2ccccc2NC(=O)Nc2ccc(OC(F)(F)F)cc2)c2c(O)ccc(-c3ccccc3)c21 | 0.37 nM | 76% | 67% | 48% |  |
| CC1(C)CN(c2ccccc2NC(=O)Nc2ccc(OC(F)(F)F)cc2)c2c(O)ccc(Cl)c21 | 0.39 nM | 66% | 57% | 58% |  |
| CCOC(=O)C1(C)CN(c2ccccc2NC(=O)Nc2nc3ccc(Cl)nc3s2)c2c(O)ccc(Cl)c21 (stereo not given) | 0.05 nM | 47% | 14% | 54% |  |
| CC1(C)CN(c2ccccc2NC(=O)Nc2ccc(OC(F)(F)F)cc2)c2c(O)ccc(-c3cccc(F)c3)c21 | 0.15 nM | 67% | 59% | 56% |  |
| CC1(C)CN(c2ccccc2NC(=O)Nc2ccc(OC(F)(F)F)cc2)c2c(O)c(F)cc(-c3ccc(F)cc3)c21 | 0.45 nM | 80% | 71% | 66% |  |
| CC(C)(C)CN1CCC2(CC1)CN(c1ccccc1NC(=O)Nc1ccc(OC(F)(F)F)cc1)c1c(O)cc(F)c(-c3ccc(F)cc3)c12 | 0.09 nM | 81% | 80% | 67% | clearance [6]: 4.2 mL/min/kg; Vd [7]: 1 L/kg; bioavailability [11]: 17% |
| CC(C)CN1CCCC1c1ccc(NC(=O)Nc2ccccc2N2CC(C)(C)c3c(-c4ccc(F)cc4)ccc(O)c32)cc1 (stereo not given) | 0.02 nM | 58% | 39% | 53% | clearance [6]: 34 mL/min/kg; Vd [7]: 9.8 L/kg; bioavailability [11]: 4% |
| Cc1nc(NC(=O)Nc2ccccc2N2CC(C)(C)c3c(-c4ccc(F)cc4)ccc(O)c32)cs1 | 0.08 nM | 95% | 55% | 52% |  |
| CC1(C)CN(c2ccccc2NC(=O)Nc2ccc(OC(F)(F)F)cc2)c2c(O)cc(F)c(-c3ccc(Cl)s3)c21 | 2.3 nM | 92% | 79% | 88% |  |
| CC1(C)CN(c2ccccc2NC(=O)Nc2ccc(OC(F)(F)F)cc2)c2c(O)ccc(-c3ccccc3F)c21 | 0.37 nM | 62% | 54% | 48% |  |
